Experimental data: ChEMBL document CHEMBL1156073, “Hydroxamic acids as a novel family of serine racemase inhibitors: mechanistic analysis reveals different modes of interaction with the pyridoxal-5'-phosphate cofactor” (J Med Chem, 2009)
Active and inactive are the calls of the source. No cut-off for these calls is given here.

Legend:
Serine racemase [1] = biological target: T1, Serine racemase (Mus musculus, UniProt Q9QZX7); assay: Inhibition of mouse recombinant serine racemase expressed in Escherichia coli MC1061 assessed as formation of D-serine after 30 mins by HPLC analysis
T1 sequence (Q9QZX7 whole entry): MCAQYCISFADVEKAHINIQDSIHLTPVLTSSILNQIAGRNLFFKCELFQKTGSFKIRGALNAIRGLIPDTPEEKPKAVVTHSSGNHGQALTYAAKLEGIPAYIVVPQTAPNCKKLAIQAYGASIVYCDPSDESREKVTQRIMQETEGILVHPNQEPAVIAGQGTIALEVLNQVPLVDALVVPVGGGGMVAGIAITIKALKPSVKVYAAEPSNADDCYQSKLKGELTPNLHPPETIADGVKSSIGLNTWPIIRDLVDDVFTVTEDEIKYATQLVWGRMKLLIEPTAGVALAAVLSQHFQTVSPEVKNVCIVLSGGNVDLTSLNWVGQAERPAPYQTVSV
Procedure, shortened: (§1)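 Mouse SR (E. coli MC1061, arabinose-induced, three-step chromatography, ~90% pure) incubated in pH 8.0 buffer with 10 μM PLP, 1 mM ATP, 1 mM MgCl2, 5 mM DTT. Screening used 5 mM L-serine and 5 mM test compound; IC50 runs varied inhibitor at 5 mM L-serine. 30 min at 37 C, stopped with 0.3 M HClO4; D-serine quantified by HPLC. Duplicate or triplicate runs.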

Serine racemase [2] = biological target: T1, Serine racemase; assay: (§2) Inhibition of mouse recombinant serine racemase expressed in Escherichia coli MC1061 assessed as formation of D-serine after 30 mins by Linewaver-burk and Eadie-Hofstee plot analysis
Procedure, shortened: (§3)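 Mouse SR racemization at varied L-serine and inhibitor concentrations, pH 8.0, 10 μM PLP, 30 min at 37 C. End-point HPLC measured D-serine peak area relative to a glycine internal standard, in triplicate. Global nonlinear fit followed by linear transformation.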

[3] = biological target: T2, Serine racemase (Homo sapiens) (UniProt Q9GZT4); assay: Inhibition of human recombinant serine racemase assessed as formation of D-serine at 5 mM treated for 15 to 20 mins before addition of substrate by HPLC analysis in presence of increasing concentration of PLP
T2 sequence (whole entry): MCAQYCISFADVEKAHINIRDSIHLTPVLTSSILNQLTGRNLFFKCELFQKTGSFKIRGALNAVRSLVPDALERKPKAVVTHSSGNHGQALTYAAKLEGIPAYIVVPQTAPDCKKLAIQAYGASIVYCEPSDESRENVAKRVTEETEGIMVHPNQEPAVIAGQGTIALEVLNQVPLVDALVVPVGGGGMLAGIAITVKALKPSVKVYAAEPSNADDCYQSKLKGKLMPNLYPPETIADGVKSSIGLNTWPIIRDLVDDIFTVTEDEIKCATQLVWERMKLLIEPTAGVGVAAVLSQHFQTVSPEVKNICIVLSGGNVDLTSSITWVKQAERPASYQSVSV

[4] = Chemical stability assessed as hydrolysis-associated hydroxylamine formation at 0.05 mM after 1 hr in phosphate buffer of pH 8; type: physicochemical; conditions: pH 8, 1 h, 50 µM
Procedure, shortened: (§4)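 Compound at 0.5 mM or 0.05 mM, diluted from fresh 10 mM stocks, held in 100 mM phosphate buffer pH 8.0 or 7.4 at room temperature for 0, 30 or 60 min. Picrylsulfonic acid then added; released hydroxylamine read as absorbance at 494 nm 15 min later.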

[5] = Chemical stability assessed as hydrolysis-associated hydroxylamine formation at 0.05 mM after 1 hr in phosphate buffer of pH 7.4; type: physicochemical; conditions: pH 7.4, 1 h, 50 µM; procedure, shortened: as §4
[6] = Binding affinity to pyridoxal-5'-phosphate assessed as formation of syn- and anti-PLP-aldoxime by NMR spectroscopy
Procedure, shortened: (§5)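 Compound and PLP solutions prepared in 100 mM phosphate buffer in D2O, pD held near 8.0; chemical shifts followed by NMR after mixing.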

[7] = biological target: T3, Serine racemase (Mus musculus) (UniProt Q9QZX7); assay: Inhibition of mouse recombinant serine racemase expressed in Escherichia coli MC1061 assessed as formation of D-serine at 5 mM after 30 mins by HPLC analysis in presence of 5 fold molar excess of MgCl2 over compound
T3 sequence (whole entry): T1 sequence (Q9QZX7 whole entry)

[8] = Binding affinity to pyridoxal-5'-phosphate assessed as formation of PLP-aldoxime at 5 mM after 1 hr by UV/vis spectroscopy
Procedure, shortened: (§6)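 PLP and compound solutions in 100 mM phosphate buffer pH 8.0 mixed 1:1, giving 300 μM PLP and 5 mM compound final. Incubated 1 h at room temperature, then absorbance scanned from 310 to 500 nm.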

[9] = biological target: T3, Serine racemase (Mus musculus); assay: Inhibition of mouse recombinant serine racemase expressed in Escherichia coli MC1061 assessed as formation of D-serine at 5 mM treated for 15 to 20 mins before addition of substrate by HPLC analysis in presence of increasing concentration of PLP
[10] = biological target: T3, Serine racemase (Mus musculus); assay: Inhibition of mouse recombinant serine racemase expressed in Escherichia coli MC1061 assessed as formation of D-serine at 5 mM in phosphate buffer of pH 8 treated for 15 to 20 mins before addition of substrate by HPLC analysis in presence of 10 uM PLP
[11] = Binding affinity to pyridoxal-5'-phosphate assessed as formation of PLP-aldoxime by ESI-MS analysis
Procedure, shortened: (§7)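 Compound weighed into PLP stock at about 1:1 molar ratio with PLP, with or without 200 mM ammonium sulfate pH 8.0. Mixture diluted 40- to 100-fold in water and analysed by ESI-MS in negative ion mode.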

[12] = biological target: T3, Serine racemase (Mus musculus); assay: Inhibition of mouse recombinant serine racemase expressed in Escherichia coli MC1061 assessed as formation of D-serine at 5 mM after 30 mins by HPLC analysis; procedure, shortened: as §1
[13] = Inhibition of broad-range bacterial transaminase assessed as formation of L-glutamic acid at 5 mM in phosphate buffer of pH 8 treated for 15 to 20 mins before addition of substrate by HPLC analysis in presence of 10 uM PLP
Procedure, shortened: (§8)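 Enzyme in 50 mM phosphate buffer pH 8.0 with 10 μM PLP, preincubated with 5 mM inhibitor at room temperature for 15-20 min. Substrate added near KM: alanine racemase 5 mM D-alanine (L-alanine formed); SDH 50 mM L-serine (SDH partially purified, ~50%, from E. coli BL21-RIL); transaminase 5 mM L-aspartic acid plus 5 mM α-ketoglutarate. Products analysed by HPLC.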

[14] = biological target: T4, L-serine dehydratase/L-threonine deaminase (Rattus norvegicus) (UniProt P09367); assay: Inhibition of rat SDH expressed in Escherichia coli BL21-RIL assessed as formation of pyruvate at 5 mM in phosphate buffer of pH 8 treated for 15 to 20 mins before addition of substrate by HPLC analysis in presence of 10 uM PLP; procedure, shortened: as §8
T4 sequence (whole entry): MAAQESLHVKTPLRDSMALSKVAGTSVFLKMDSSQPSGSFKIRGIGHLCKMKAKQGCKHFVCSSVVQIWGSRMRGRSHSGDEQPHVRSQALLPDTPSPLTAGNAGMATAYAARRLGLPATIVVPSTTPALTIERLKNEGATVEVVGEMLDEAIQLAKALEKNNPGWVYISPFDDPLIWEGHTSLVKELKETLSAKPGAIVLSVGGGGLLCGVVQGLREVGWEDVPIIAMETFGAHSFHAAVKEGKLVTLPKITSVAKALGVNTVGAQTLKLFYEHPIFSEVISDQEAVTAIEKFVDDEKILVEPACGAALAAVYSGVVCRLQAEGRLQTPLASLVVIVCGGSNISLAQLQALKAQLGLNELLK

[15] = biological target: T5, Alanine racemase (Geobacillus stearothermophilus) (UniProt P10724); assay: Inhibition of Bacillus stearothermophilus alanine racemase assessed as formation of L-alanine at 5 mM in phosphate buffer of pH 8 treated for 15 to 20 mins before addition of substrate by HPLC analysis in presence of 10 uM PLP; procedure, shortened: as §8
T5 sequence (whole entry): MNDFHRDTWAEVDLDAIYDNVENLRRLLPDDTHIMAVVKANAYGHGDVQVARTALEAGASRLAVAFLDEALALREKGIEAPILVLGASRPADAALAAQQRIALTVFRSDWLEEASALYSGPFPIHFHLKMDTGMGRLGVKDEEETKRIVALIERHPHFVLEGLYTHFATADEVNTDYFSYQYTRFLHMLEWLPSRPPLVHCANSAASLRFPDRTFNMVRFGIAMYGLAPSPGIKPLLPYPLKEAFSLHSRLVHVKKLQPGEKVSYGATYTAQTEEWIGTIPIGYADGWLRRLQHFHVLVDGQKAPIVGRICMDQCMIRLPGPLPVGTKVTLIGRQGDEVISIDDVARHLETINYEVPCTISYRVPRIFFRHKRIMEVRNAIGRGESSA

[16] = Binding affinity to pyridoxal-5'-phosphate assessed as compound remaining after 12 days by NMR spectroscopy; procedure, shortened: as §5
[17] = Chemical stability assessed as hydrolysis-associated hydroxylamine formation at 0.5 mM after 1 hr in phosphate buffer of pH 7.4; type: physicochemical; conditions: pH 7.4, 1 h, 500 µM; procedure, shortened: as §4
[18] = biological target: T2, Serine racemase (Homo sapiens); assay: Inhibition of human recombinant serine racemase assessed as formation of D-serine at 5 mM in phosphate buffer of pH 8 treated for 15 to 20 mins before addition of substrate by HPLC analysis in presence of 10 uM PLP
Procedure, shortened: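 Recombinant human SR assayed as for mouse SR: pH 8.0 buffer with 10 μM PLP, 1 mM ATP, 1 mM MgCl2, 5 mM DTT, 5 mM L-serine and 5 mM compound. Incubated 30 min at 37 C, stopped with HClO4; D-serine measured by HPLC.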

[19] = Chemical stability assessed as hydrolysis-associated hydroxylamine formation at 0.5 mM after 1 hr in phosphate buffer of pH 8; type: physicochemical; conditions: pH 8, 1 h, 500 µM; procedure, shortened: as §4
[20] = Binding affinity to pyridoxal-5'-phosphate assessed as formation of PLP-aldimine at active site by ESI-MS analysis; procedure, shortened: as §7
[21] = Binding affinity to 30 mM pyridoxal-5'-phosphate assessed as formation of PLP-aldimine by ESI-MS analysis
[22] = Binding affinity to pyridoxal-5'-phosphate assessed as formation of syn- and anti-PLP-aldoxime after 20 hrs by NMR spectroscopy; procedure, shortened: as §5
Serine racemase [23] = biological target: T1, Serine racemase; assay: Inhibition of mouse recombinant serine racemase transfected in bacterial expression system
[24] = Binding affinity to pyridoxal-5'-phosphate assessed as PLP-amino acid Schiff base interaction at 5 mM after 1 hr by UV/vis spectroscopy; procedure, shortened: as §6
[25] = Binding affinity to 4-5 mM pyridoxal-5'-phosphate assessed as formation of PLP-aldimine by ESI-MS analysis; procedure, shortened: as §7
[26] = Binding affinity to pyridoxal-5'-phosphate assessed as formation of PLP-aldimine by NMR spectroscopy; procedure, shortened: as §5
[27] = biological target: T3, Serine racemase (Mus musculus); assay: as §2; procedure, shortened: as §3

O=C(CC(=O)NO)NO [MALONODIHYDROXAMIC ACID]
IC50 (Serine racemase [1]): 370 µM | Ki (Serine racemase [2]): 417 µM | inhibition [3]: inactive | Stability [4]: Unstable | Stability [5]: Unstable | Activity [6]: Active | inhibition [7]: Active | Activity [8]: Active | inhibition [9]: inactive | inhibition [10]: Active | Activity [11]: Active

Nc1ccc(C(=O)NO)cc1
inhibition [12]: inactive

O=C(NO)C(=O)NO
inhibition [13]: inactive | inhibition [12]: inactive | inhibition [14]: inactive | inhibition [15]: inactive | Activity [16]: 20% | Activity [6]: inactive | Stability [17]: Stable | inhibition [18]: inactive | Activity [8]: inactive | inhibition [10]: inactive | Stability [19]: Stable | Activity [11]: inactive

NCC(=O)NO
inhibition [12]: inactive | Activity [20]: inactive | Activity [21]: Active

O=C(CCCCCCC(=O)NO)NO [SUBEROHYDROXAMIC ACID]
inhibition [12]: inactive | Activity [6]: inactive | Stability [17]: Stable | Stability [19]: Stable | Activity [11]: inactive | Activity [22]: inactive

O=C(O)CC(=O)O [MALONIC ACID]
Ki (Serine racemase [23]): 71 µM

N[C@@H](CC(=O)NO)C(=O)O
IC50 (Serine racemase [1]): 1300 µM | inhibition [13]: inactive | inhibition [14]: Active | inhibition [15]: inactive | inhibition [18]: Active | Activity [8]: Active | Activity [24]: Active | Activity [25]: Active | inhibition [10]: Active | Activity [26]: Active

N[C@@H](CO)C(=O)O
Activity [21]: Active

O=C(CCC(=O)NO)NO [SUCCINODIHYDROXAMIC ACID]
IC50 (Serine racemase [1]): 90 µM | Ki [27]: 3.6 µM | inhibition [3]: inactive | Stability [4]: Unstable | Stability [5]: Unstable | Activity [6]: Active | Activity [8]: Active | inhibition [9]: inactive | inhibition [10]: Active | Activity [11]: Active

N[C@@H](C(=O)O)[C@H](O)C(=O)O
Ki (Serine racemase [23]): 43 µM

NC(CO)C(=O)NO (stereo not given)
inhibition [12]: inactive | Activity [20]: inactive | Activity [21]: Active

CC(O)C(N)C(=O)NO (stereo not given)
inhibition [12]: inactive | Activity [20]: inactive | Activity [21]: Active

NCC(=O)O
Activity [21]: Active

CC(=O)NO
inhibition [12]: inactive | Activity [6]: Active | Activity [8]: inactive | Activity [11]: inactive

O=C(CCCCCCC(=O)Nc1ccccc1)NO
inhibition [12]: inactive | Activity [6]: Active | Activity [8]: inactive

O=C(NO)c1ccc([N+](=O)[O-])cc1
inhibition [12]: inactive

O=C(CCCC(=O)NO)NO [GLUTARODIHYDROXAMIC ACID]
IC50 (Serine racemase [1]): 170 µM | Stability [4]: Unstable | Stability [5]: Unstable | Activity [8]: Active | Activity [11]: Active | Activity [22]: Active

O=C(CCCCC(=O)NO)NO
inhibition [12]: inactive | Activity [6]: inactive | Stability [17]: Stable | Activity [8]: inactive | Stability [19]: Stable | Activity [11]: inactive | Activity [22]: inactive

O=C(NO)c1ccc(Cl)cc1
inhibition [12]: inactive
